# Source: ChEMBL document CHEMBL3751694, “1-Piperazinylphthalazines as potential VEGFR-2 inhibitors and anticancer agents: Synthesis and in vitro biological evaluation” (Eur J Med Chem, 2016)
# Calls of active or inactive are those of the source. The calls are words filed in the database; no cut-off is given here.
# Key:
# Type in all cases: functional
# [1] = (§1) Growth inhibition of human HL-60(TB) cells at 10 uM after 48 hrs by SRB method; settings: HL-60, 48 h, read-out: GI
# Method in brief: (§2)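 NCI single-dose primary screen at 10^-5 M, 48 h exposure. Cells grown in RPMI 1640 with 5% FBS and 2 mM L-glutamine. Suspension cells fixed in situ with TCA (final 16%), stained with SRB, absorbance read at 515 nm. Percent growth inhibition calculated against time-zero and untreated control plates.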
# [2] = (§3) Growth inhibition of human BT549 cells at 10 uM after 48 hrs by SRB method; settings: BT-549, 48 h, read-out: GI
# Method in brief: (§4)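 NCI 56-line primary screen at a single 10^-5 M concentration. Cells grown in RPMI 1640 with 5% FBS and 2 mM L-glutamine, plated at 5000–40,000 cells/well, then preincubated for 24 h. Exposure was 48 h at 37 °C and 5% CO2. Adherent cells were fixed with cold TCA at 10% final, suspension cells at 16%. Staining used 0.4% SRB, read at 515 nm. Results are % growth inhibition relative to control.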
# [3] = system: HL-60(TB); assay: as §1; method in brief: as §2
# [4] = system: BT-549; assay: as §3; method in brief: as §4
SMILES,inhibition of growth at 10 µM [1],inhibition of growth at 10 µM [2],growth inhibition (GI) [3],growth inhibition (GI) [4]
Cc1nc(NC(=O)CN2CCN(c3nnc(-c4ccccc4)c4ccccc34)CC2)sc1C(=O)Nc1ccccc1,83%,56%,,
CCOC(=O)c1ccc(NC(=O)CN2CCN(c3nnc(-c4ccccc4)c4ccccc34)CC2)cc1,,,Active,Active
